Experimental findings from ChEMBL document CHEMBL2380307, “Discovery of diarylurea P2Y(1) antagonists with improved aqueous solubility” (Bioorg Med Chem Lett, 2013) are described below.

Series [1] is described as follows: Lipophilicity, log P of the compound by RP-HPLC analysis. The class given is physicochemical.
Series [2] concerns Liver microsomes. As to the kind of experiment: (§1) Metabolic stability in human liver microsome assessed as compound remaining after 10 mins. Conditions: microsomes, 10 min. The series is classed as ADME. A general note: Liver microsomes are vesicles of endoplasmic reticulum, rich in cytochrome P450 enzymes.
Series [3] has as its system Liver microsomes. As to the kind of experiment: (§2) Metabolic stability in rat liver microsomes assessed as compound remaining after 10 mins. The class given is ADME, Microsome. Conditions: microsomes, 10 min. The procedure, abridged:
(§3)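 Liver microsomes incubated for 10 min; read-out is percentage of parent remaining.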

Series [4] is described as follows: Oral bioavailability in rat at 1 mg/kg. The class given is ADME, organism-based. Particulars: in vivo. The procedure, abridged:
(§4)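 Rat PK. Dosing was either 1 mg/kg IV/PO in 10% DMAC/10% EtOH/10% cremophor/70% H2O, or 1 mg/kg IV in 10% EtOH/10% cremophor/80% H2O, or 2 mg/kg IV with 5 mg/kg PO in 10% EtOH/10% cremophor/80% H2O. Read-outs: CL, Vss, t1/2, F.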

The next series concerns Rattus norvegicus. As to the kind of experiment: Volume of distribution at steady state in rat at 1 mg/kg, iv and po. The series is classed as ADME, organism-based. On the set-up: dose 1 mg/kg, route oral. Conditions: in vivo. The procedure, abridged:
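Rats dosed at 1 mg/kg by both IV and PO routes in 10% DMAC/10% EtOH/10% cremophor/70% H2O. Steady-state volume of distribution was derived from the IV plasma profile.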

The nature of series [5]: Half life in rat at 1 mg/kg, iv and po. The series is classed as ADME, organism-based. On the set-up: dose 1 mg/kg, route oral. Conditions: in vivo. Put shortly: as §4
A short description of series [6]: Permeability from apical to basolateral side of human Caco2 cells. The class given is ADME, cell-based. Particulars: Caco-2, read-out: permeability.
A short description of series [7]: as §2. The series is classed as ADME, Microsome. Conditions: liver microsomes, read-out: Stability. Put shortly:
as §3

Series [8] can be described thus: Clearance in rat at 2 mg/kg, iv and 5 mg/kg, po. The class given is ADME, organism-based. Particulars: in vivo. The procedure, abridged: as §4
Series [9] is described as follows: Half life in rat at 2 mg/kg, iv and 5 mg/kg, po. The class given is ADME, organism-based. Conditions: in vivo. The procedure, abridged:
as §4

A short description of series [10]: Volume of distribution at steady state in rat at 2 mg/kg, iv and 5 mg/kg, po. Particulars: in vivo, read-out: Vdss. The class given is ADME, organism-based. The procedure, abridged: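 Rats given 2 mg/kg IV and 5 mg/kg PO in 10% EtOH/10% cremophor/80% H2O. Vss was obtained from the IV pharmacokinetic profile.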
Series [11] is described as follows: Oral bioavailability in rat at 5 mg/kg. The class given is ADME, organism-based. Conditions: in vivo. Put shortly:
as §4

The nature of series [12]: as §1. Particulars: liver microsomes, read-out: Stability. The series is classed as ADME, microsomes.
Series [13] concerns Plasma. As to the kind of experiment: Plasma concentration in rabbit cuticle bleeding model at 15 mg/kg, iv followed by administered 23.4 mg/kg/hr of sustaining dose. The class given is ADME, organism-based, Oryctolagus cuniculus. Conditions: in vivo. The procedure, abridged: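 Rabbit cuticle bleeding model with IV loading dose plus sustaining infusion (15 or 9 mg/kg + 23.4 mg/kg/h). Measured ex vivo platelet aggregation blockade, cuticle bleeding time, average plasma concentration and blood pressure.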

Series [14] can be described thus: Half life in rat at 1 mg/kg, iv. The series is classed as ADME, organism-based. On the set-up: dose 1 mg/kg, route intravenous. Particulars: in vivo. Put shortly: as §4
Series [15] relates to Plasma. As to the kind of experiment: Plasma concentration in rat at 1 mg/kg, iv followed by administered 25 mg/kg/hr of sustaining dose. The class given is ADME, organism-based. Particulars: in vivo. Put shortly:
(§5)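 Rats pretreated IV with a loading dose plus sustaining infusion (1 + 2.5, 1 + 5, 1 + 10 or 1 + 25 mg/kg + mg/kg/h). Arterial thrombosis was induced with FeCl2, and thrombus weight was measured; plasma concentrations were measured at each dose. n=6–8 per dose. Vehicle controls received 10% DMA/90% 5% dextrose IV.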

For series [16], the system named is Plasma. In words: Plasma concentration in rat at 1 mg/kg, iv followed by administered 5 mg/kg/hr of sustaining dose. The series is classed as ADME, organism-based. Conditions: in vivo. The procedure, abridged: as §5
Series [17] has as its system Plasma. In words: Plasma concentration in rat at 1 mg/kg, iv followed by administered 10 mg/kg/hr of sustaining dose. The class given is ADME, organism-based. Particulars: in vivo. The procedure, abridged:
as §5

A short description of series [18]: Volume of distribution at steady state in rat at 1 mg/kg, iv. The class given is ADME, organism-based. On the set-up: dose 1 mg/kg, route intravenous. Particulars: in vivo, read-out: Vdss. The procedure, abridged: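 Rat PK: single 1 mg/kg IV dose in 10% EtOH/10% cremophor/80% H2O. Vss was derived from plasma concentration–time data.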
Series [19] in a line: Clearance in rat at 1 mg/kg, iv. The series is classed as ADME, organism-based. On the set-up: dose 1 mg/kg, route intravenous. Particulars: in vivo. The procedure, abridged: as §4
The subject of series [20] is Plasma. As to the kind of experiment: Plasma concentration in rat at 1 mg/kg, iv followed by administered […] of sustaining dose. The class given is ADME, organism-based. Particulars: in vivo.

The term logP denotes the decadic logarithm of the partition coefficient of the neutral form, usually between octanol and water. Higher therefore signals higher lipophilicity. Regarding `CC(C)N1CCC(COc2ccc(NC(=O)Nc3cccnc3Oc3ccccc3C(C)(C)C)c(F)c2)CC1`, the log partition coefficient (logP) in [1] came out at 3.8.
`CN(C)Cc1ccc(NC(=O)Nc2cccnc2Oc2ccccc2C(C)(C)C)c(F)c1` gave a log partition coefficient (logP) in [1] of 4.2.
Still for that read-out and setting: under `CC(C)(C)c1ccccc1Oc1ncccc1NC(=O)Nc1ccc(-c2ccccc2CO)cc1F` stands 5.5.
The compound `CC(C)(C)c1ccccc1Oc1ncccc1NC(=O)Nc1ccc(N2CCNCC2)cc1` gave a log partition coefficient (logP) in series [1] of 3.2.
`CC(C)(C)c1ccccc1Oc1ncccc1NC(=O)Nc1ccc(N2CCN(Cc3ccccc3)CC2)cc1` registered a logP in [1] of 5.8.
In turn, `CC(C)CN1CCC(COc2ccc(NC(=O)Nc3cccnc3Oc3ccccc3C(C)(C)C)cc2)CC1` yielded a logP in [1] of 4.5.
On the same count and under the same terms, the same measure for `CC(C)(C)c1ccccc1Oc1ncccc1NC(=O)Nc1ccc(OCC2CCN(Cc3ccccc3)CC2)cc1F`: 5.8.
In the case of `CN(C)CC(C)(C)COc1ccc(NC(=O)Nc2cccnc2Oc2ccccc2C(C)(C)C)c(F)c1`, the Stability result in the series with Liver microsomes [2] and in the series with Liver microsomes [3] was “Unstable” in each case. Further, in series [1], the log partition coefficient (logP) is 5.2.
As to `CC(C)(C)c1ccccc1Oc1ncccc1NC(=O)Nc1ccc(N2CCOCC2)cc1F`, the logP in series [1] came to 4.5.
Same read-out and setting: under `CN(C)Cc1ccc(-c2ccc(NC(=O)Nc3cccnc3Oc3ccccc3C(C)(C)C)c(F)c2)cc1` stands 5.4; under `CN1CCN(c2ccc(NC(=O)Nc3cccnc3Oc3ccccc3C(C)(C)C)cc2)CC1`, 3.9; under `CN(C)Cc1cccc(-c2ccc(NC(=O)Nc3cccnc3Oc3ccccc3C(C)(C)C)c(F)c2)c1`, 5.5.
What is called bioavailability is the share of a dose that reaches the circulation, judged against a reference dose that is usually intravenous. Read a high bioavailability as much systemic uptake. The half-life is how long it takes for the measured level to halve. `CC(C)(C)c1ccccc1Oc1ncccc1NC(=O)Nc1ccc(OC(F)(F)F)cc1` showed a bioavailability in series [4] of 7%. This compound also gave a Vdss in the series on Rattus norvegicus of 5.6 L/kg. The compound also showed a half-life in [5] of 15 h. The same compound came in with a logP in series [1] of 5.7. In addition, the Papp A→B in series [6] amounted to 2.1 ×10⁻⁶ cm/s. Also, the remaining at 10 min in series [7] amounted to 86%.
With `COC(=O)C1(c2ccc(NC(=O)Nc3cccnc3Oc3ccccc3C(C)(C)C)cc2)CC1`, in series [1], the log partition coefficient (logP) was found to be 5.1.
Turning to `CC(C)CN1CCC(COc2ccc(NC(=O)Nc3cccnc3Oc3ccccc3C(C)(C)C)c(F)c2)CC1`, the clearance in [8] was 22 mL/min/kg. The half-life in series [9] is 3.4 h. The Vd in series [10] stood at 5 L/kg. The compound further returned a lipophilicity (logP) in [1] of 5.2. In addition, the Papp A→B in series [6] amounted to 1.6 ×10⁻⁶ cm/s. Besides, in series [7], the remaining at 10 min stood at 67%. This compound registered a bioavailability in series [11] of 40%.
`CN(C)CC(C)(C)COc1ccc(NC(=O)Nc2cccnc2Oc2ccccc2C(C)(C)C)cc1`: the remaining at 10 min in series [12] was 12%. The compound further came in with a log partition coefficient (logP) in series [1] of 5.1. Also, the Stability entry in the series with Liver microsomes [3] was “Unstable”.
Consider `CC(C)CCN1CCC(COc2ccc(NC(=O)Nc3cccnc3Oc3ccccc3C(C)(C)C)c(F)c2)CC1`, for which, in [1], the log partition coefficient (logP) turned out to be 5.5.
In series [1], `CC(C)(C)c1ccccc1Oc1ncccc1NC(=O)Nc1ccc(C2(CO)CC2)cc1` came in with a log partition coefficient (logP) of 4.6.
In the case of `CC(C)(C)c1ccccc1Oc1ncccc1NC(=O)Nc1ccc(N2CCCCC2)cc1`, in [1], the lipophilicity (logP) came out at 5.5.
Regarding `CN(C)CC(C)(C)COc1ccc(NC(=O)Nc2cccnc2Oc2ccccc2[Si](C)(C)C)cc1`, the remaining at 10 min in series [12] was determined as 29%. Also, the logP in series [1] amounted to 4.7.
For `CN(C)Cc1ccccc1-c1ccc(NC(=O)Nc2cccnc2Oc2ccccc2C(C)(C)C)c(F)c1`, the concentration with Plasma [13] stood at 5 µM; with Plasma [15], 13.7 µM; with Plasma [16], 3.6 µM; in the series on Plasma [17], 8.5 µM; with Plasma [20], 1.3 µM. Further, the half-life in series [14] is 1.5 h. Further, the Stability result in the series on Liver microsomes [2] is reported as “Unstable”. Moreover, the Vd in series [18] came out at 8.7 L/kg. Also, in series [1], the logP was found to be 5.3. This compound yielded a clearance in series [19] of 158 mL/min/kg. Moreover, the remaining at 10 min in series [7] worked out at 24%.
For `CC(C)(C)c1ccccc1Oc1ncccc1NC(=O)Nc1ccc(C2(CN3CCCC3)CC2)cc1`, in [1], the lipophilicity (logP) turned out to be 3.7.
The same measure, in the same setting: under `COCC1(c2ccc(NC(=O)Nc3cccnc3Oc3ccccc3C(C)(C)C)cc2)CC1` stands 5.2.
